Experimental data taken from paper PMC4348351 (Pest management science, 2014).

Key:
[1] = system: Culex quinquefasciatus AChE (CqAChE); assay: AChE inhibition, Ellman assay, CqAChE; type: biochemical; details: SR = IC50 of mosquito AChE/IC50 of An. gambiae
O. nubilalis = assay: Topical toxicity bioassay, O. nubilalis; type: in vivo, Ostrinia nubilalis; details: for SR (toxicity): Selectivity Ratio = O. nubilalis LD50/An. gambiae LD50; for LD50 (95% CI) O. nubilalis: topical, L2 larvae, 24 hour mortality
Outline: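 Lepidopteran larvae were ice-chilled for 3 min before 1 μL of test compound in 95% ethanol was applied to the abdomen with a handheld microapplicator. Five doses, ten larvae per dose, done three times, with an ethanol-only negative control. Food substrate was provided in netted containers.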

[2] = system: Aedes albopictus AChE (Ae.bAChE); assay: AChE inhibition, Ellman assay, Ae.bAChE; type: biochemical; details: SR = IC50 of mosquito AChE/IC50 of An. gambiae
[3] = target: Drosophila melanogaster AChE (DmAChE) (Drosophila melanogaster, UniProt P07140); assay: AChE inhibition, Ellman assay, DmAChE; type: biochemical; details: for SR DmAChE: SR = IC50 of agricultural insect AChE/IC50 of An.gAChE
[4] = system: Ostrinia nubilalis AChE (OnAChE); assay: AChE inhibition, Ellman assay, OnAChE; type: biochemical; details: for SR OnAChE: SR = IC50 of agricultural insect AChE/IC50 of An.gAChE
[5] = target: Aedes aegypti AChE (Ae.aAChE) (Aedes aegypti, UniProt Q6A2E2); assay: AChE inhibition, Ellman assay, Ae.aAChE; type: biochemical; details: SR = IC50 of mosquito AChE/IC50 of An. gambiae
[6] = system: Musca domestica AChE (MdAChE); type: biochemical; details: for SR MdAChE: SR = IC50 of agricultural insect AChE/IC50 of An.gAChE
Cu. quinquefasciatus = assay: Topical toxicity bioassay, Cu. quinquefasciatus; type: in vivo, Culex quinquefasciatus; details: adult females, 24 hour mortality
Outline: (§1)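 Adult mosquitoes were chilled on ice for 3 min, then 200 nL of test compound in 95% ethanol was applied to the abdomen by handheld microapplicator. Five doses, ten insects each, repeated three times, with an ethanol-only negative control. Insects were held under netting with free access to sugar water.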

Ae. aegypti = assay: Topical toxicity bioassay, Ae. aegypti; type: in vivo, Aedes aegypti; details: adult females, 24 hour mortality
Outline: as §1

[7] = system: Anopheles albimanus AChE (An.aAChE); assay: AChE inhibition, Ellman assay, An.aAChE; type: biochemical; details: SR = IC50 of mosquito AChE/IC50 of An. gambiae
[8] = system: Diaphorina citri AChE (DcAChE); assay: AChE inhibition, Ellman assay, DcAChE; type: biochemical; details: SR = IC50 of agricultural insect AChE/IC50 of An.gAChE
[9] = system: Plutella xylostella AChE (PxAChE); assay: AChE inhibition, Ellman assay, PxAChE; type: biochemical; details: for SR PxAChE: SR = IC50 of agricultural insect AChE/IC50 of An.gAChE
[10] = system: Anopheles quadrimaculatus AChE (An.qAChE); assay: AChE inhibition, Ellman assay, An.qAChE; type: biochemical; details: SR = IC50 of mosquito AChE/IC50 of An. gambiae
[11] = system: Apis mellifera AChE (Ap.mAChE); assay: AChE inhibition, Ellman assay, Ap.mAChE; type: biochemical; details: for SR Ap.mAChE: SR = IC50 of agricultural insect AChE/IC50 of An.gAChE
An. gambiae = assay: Topical toxicity bioassay, An. gambiae; type: in vivo, Anopheles gambiae; details: adult females, 24 hour mortality
Outline: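 Anopheline adults, chilled on ice for 1 min, received 200 nL of test compound in 95% ethanol on the abdomen via handheld microapplicator. Five doses × ten insects, three repeats, plus an ethanol-only control. Sugar water was freely available under netting.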

[12] = system: mosquito acetylcholinesterases; assay: AChE inhibition, statements across mosquito species; type: biochemical

SMILES | SR CqAChE [1] | SR (toxicity) (O. nubilalis) | LD50 (95% CI) O. nubilalis (O. nubilalis) | SR Ae.bAChE [2] | SR DmAChE [3] | SR OnAChE [4] | SR Ae.aAChE [5] | SR MdAChE [6] | LD50 (95% CI) Cu. quinquefasciatus (Cu. quinquefasciatus) | LD50 (95% CI) Ae. aegypti (Ae. aegypti) | SR An.aAChE [7] | SR DcAChE [8] | SR PxAChE [9] | SR An.qAChE [10] | SR Ap.mAChE [11] | LD50 (95% CI) An. gambiae (An. gambiae) | further results
CNC(=O)Oc1cccc2c1OC(C)(C)O2 [Bendiocarb, bendiocarb] | 1.2 | 2 | 4 (2–6) aB ng/mg | 0.8 | 0.2 | 2 | 0.7 | 0.3 | 2 (1–4) aB ng/mg | 1 (0.5–3) aA ng/mg | 1.0 | 0.5 | 1.3 | 0.8 | 0.3 | 2 (1–4) aA ng/mg | fold more toxic than 1, O. nubilalis (O. nubilalis; LD50 ratio versus 1): 24 fold; LD50 (95% CI) O. nubilalis (O. nubilalis; listed as bendiocarb): 4 ng/mg; fold more potent than propoxur, DmAChE ([3]; IC50 ratio versus propoxur): 3.9 fold; fold more potent than 1, OnAChE ([4]; IC50 ratio versus 1): 8 fold; fold more potent than 5, OnAChE ([4]; IC50 ratio versus 5): 243 fold; fold more potent than propoxur, MdAChE ([6]; IC50 ratio versus propoxur): 2.6 fold; fold more potent than 1, PxAChE ([9]; IC50 ratio versus 1): 3 fold; fold more potent than 5, PxAChE ([9]; IC50 ratio, 100 μM value used for 5): 461 fold; SR PxAChE ([9]; listed as bendiocarb): ≤ 7; fold difference in IC50 versus propoxur, Ap.mAChE ([11]; IC50 ratio versus propoxur): 19 fold
CNC(=O)Oc1cccc2c1OC(C)(C)C2 [Carbofuran, carbofuran] | 2.3 |  |  | 1.0 |  |  | 0.9 |  |  |  | 1.2 |  |  | 0.9 |  |  | fold more active than bendiocarb, within each mosquito species ([12]; IC50 ratio versus bendiocarb): about 3 fold; fold more potent than propoxur, within each mosquito species ([12]; IC50 ratio versus propoxur): approximately 10 fold
CNC(=O)Oc1ccccc1OC(C)C [Propoxur] | 1.1 | 14 | 42 (34–49) cA ng/mg | 0.8 | 0.2 | 15 | 0.8 | 0.3 | 8 (5–11) bA ng/mg | 3 (1–4) aA ng/mg | 1.1 | 2 | 7.5 | 1.0 | 2 | 3 (2–4) aA ng/mg | SR PxAChE ([9]; listed as propoxur): 7
